Screens: PubChem, several laboratories
Platelet DG rel – inhibitors of platelet dense granule secretion, primary screen, cell-based, MLPCN, human platelets; human platelet-rich plasma, SFLLRN dense granule ATP release, luminescence; inhibition, %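 (compounds screened at 7.5 µM in platelet-rich plasma)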; hit rate 0.22% among 300,000;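 active = mean replicate score, as percent of positive control, at or above 50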
SENP1 inh – human SENP1 catalytic domain inhibitors, primary screen, biochemical, FRET, uHTS. Sentrin-specific protease 1 (Homo sapiens), Q9P0U3. recombinant SENP1 catalytic domain, CyPet-SUMO1-YPet FRET cleavage. inhibition, % at 10 µM. hit rate 0.21% among 360,000. AID 624204, 2012;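 active = inhibition at least 30% at 10 µM, raw YFP signal under a set limit, fluorescence ratio 0.5 to 1.5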;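 note: 0% = enzyme with DMSO and 100% = no enzyme wells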
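Test system: hSENP1 catalytic domain, recombinant; Amount: 20 pM final SENP1 enzyme; Medium: Tris pH 8 buffer plus EDTA, NaCl, BME, BSA, NP40, catalase; Schedule: 50 min enzyme reaction, room temperature, light-protected; Technique: FRET fluorescence in CFP and YFP emission channels; Controls: no-enzyme wells low, DMSO-plus-enzyme wells high control.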
SENP8 block-1 – SENP8 protease inhibitors, primary screen, biochemical, luminescence; AID 2540, 2010; inhibition, % at 10 µM; purified SENP8, Z-RLRGG-aminoluciferin cleavage; hit rate 1.2% among 330,000; in the data active = inhibition above about 50%
SENP7 inh – SENP7 protease inhibitors, primary screen, biochemical, luminescence, uHTS; Sentrin-specific protease 7 (Homo sapiens), Q9BQF6; recombinant SENP7, Z-RLRGG-aminoluciferin luminescence, 40 min; inhibition, % at 5 µM; hit rate 1.5% among 330,000; AID 434973, 2010;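 active = inhibition above about 50% at the single test dose, limit read from the data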;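 note: plate controls were DMSO with enzyme for no effect and no enzyme buffer wells for full effect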
SENP8 block-2 – human SENP8 protease inhibitors, primary screen, biochemical, fluorescence, Nedd8 protein substrate, uHTS; Sentrin-specific protease 8 (Homo sapiens), Q96LD8; recombinant SENP8; inhibition, % at 20 µM; hit rate 0.64% among 360,000; AID 602440, 2012; in the data active = inhibition mostly above about 40%, no sharp cut-off; inactive = mostly below about 27%
SENP6 block – SENP6 protease inhibitors, primary screen, biochemical, luminescence, uHTS; Sentrin-specific protease 6 (Homo sapiens), Q9GZR1; Recombinant SENP6 catalytic domain, aminoluciferin luminescence; inhibition, % at 10 µM; hit rate 1.8% among 330,000;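 active = inhibition above about 50% at the single tested dose, limit read from the data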;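 note: plate controls were DMSO wells with enzyme for no effect and DMSO wells lacking enzyme for full effect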
Target sequence (Q9GZR1 628-1112 limits assumed): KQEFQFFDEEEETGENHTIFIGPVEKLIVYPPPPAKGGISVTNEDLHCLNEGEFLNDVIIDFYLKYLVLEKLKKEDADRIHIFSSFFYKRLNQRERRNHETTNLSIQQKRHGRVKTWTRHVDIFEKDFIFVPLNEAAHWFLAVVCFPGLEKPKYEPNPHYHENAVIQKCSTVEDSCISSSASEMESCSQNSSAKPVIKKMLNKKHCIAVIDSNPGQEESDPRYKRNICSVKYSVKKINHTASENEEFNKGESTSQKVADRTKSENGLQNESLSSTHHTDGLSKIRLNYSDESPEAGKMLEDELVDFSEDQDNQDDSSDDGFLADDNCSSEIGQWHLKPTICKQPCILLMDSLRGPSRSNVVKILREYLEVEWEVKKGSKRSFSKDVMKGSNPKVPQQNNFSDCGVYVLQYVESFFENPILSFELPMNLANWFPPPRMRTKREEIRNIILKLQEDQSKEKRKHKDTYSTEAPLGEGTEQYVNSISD
SENP8 conf – SENP8 protease inhibitors, retest, confirmation, biochemical, luminescence, single concentration. Recombinant SENP8, Z-RLRGG-aminoluciferin luminescence, 60 min. hit rate 40% among 6,200. inhibition, % at 12.5 µM. shares compounds with SENP7 inh;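 active = mean inhibition across replicates above about 50%, limit read from the data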
SENP6 confirm – SENP6 protease inhibitors, confirmation, biochemical, luminescence, single concentration. hit rate 58% among 6,200. recombinant SENP6, Z-RLRGG-aminoluciferin luminescence. inhibition, % at 12.5 µM. shares compounds with SENP7 inh
SENP7 conf – SENP7 protease inhibitors, retest, confirmation, biochemical, luminescence, single concentration; hit rate 69% among 6,200; inhibition, % at 12.5 µM; AID 488917, 2010; shares compounds with SENP7 inh; recombinant SENP7, Z-RLRGG-aminoluciferin luminescence, 40 min
Casp3 select – caspase-3 protease inhibitors, confirmation, selectivity assay for SENP inhibitor project, biochemical, single concentration | hit rate 60% among 6,200 | shares compounds with SENP7 inh | purified caspase-3, Z-DEVD-aminoluciferin luminescence, 60 min | inhibition, % at 12.5 µM;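 active = mean inhibition above about 50%, limit read from the data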;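 note: plate controls were enzyme with DMSO for no effect and wells without caspase-3 for full effect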
SENP luc ctr – interferes with luciferase luminescence in SENP counter-screen; shares compounds with SENP7 inh; Pre-incubated SENP8/Z-RLRGG-aminoluciferin, luciferase luminescence interference; inhibition, % at 12.5 µM; hit rate 39% among 6,200;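 active = mean inhibition above about 50% when retested at one dose, limit read from the data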;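 note: plate controls were DMSO wells with completed reaction for no effect and substrate without enzyme for full effect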
The depositor's hits bear a star; x = no result shown. In the library only some 2.6% were active in any assay of this set; here they are far more common.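 Rule for the calls, unless noted: active = mean inhibition above about 50% in the one-dose retest (limit read from the data); inactive = the rest.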

SMILES	Platelet DG rel	SENP1 inh	SENP8 block-1	SENP7 inh	SENP8 block-2	SENP6 block	SENP8 conf	SENP6 confirm	SENP7 conf	Casp3 select	SENP luc ctr
COc1cccc(CN(C)C(=O)c2ccc(S(=O)(=O)Nc3ccccc3C)cc2)c1OC	x	3	x	x	28	x	x	x	x	x	x
O=c1c2c(nc3cc(-c4ccccc4)[nH]n13)CCS2	0	1	69*	11	14	78*	-23	-12	6	12	-3
Cc1ccc(Cl)cc1NC1=C/C(=N\S(=O)(=O)c2cccs2)c2ccccc2C1=O	-2	2	78*	76*	85*	75*	82*	96*	77*	85*	0
Cc1ccc(C(=O)N(CC(C)C)c2c(N)n(Cc3ccccc3)c(=O)[nH]c2=O)o1	19	-7	-14	5	-25	-18	x	x	x	x	x
CC(c1nc2ccccc2n1Cc1ccccc1)n1c(-c2cnccn2)nc2ccccc21 (stereo not drawn)	x	1	x	x	-442	x	x	x	x	x	x
COc1ccc(C(=O)/C=C/c2cccs2)c(OC(=O)c2cccc([N+](=O)[O-])c2)c1	8	3	67*	39	29	79*	31	39	19	44	2
CCOc1ccc(-c2noc(-c3csc([C@@H]4C[C@H](O)[C@@H](CO)O4)n3)n2)cc1	x	-1	x	x	5	x	x	x	x	x	x
O=C(COc1ccc(-c2nnco2)cc1)Nc1cc([N+](=O)[O-])ccc1F	x	1	-3	-2	11	-11	x	x	x	x	x
COC(=O)c1ccc(NC(=O)Nc2ccc(OC)cc2)cc1	4	0	-16	-11	7	-21	x	x	x	x	x
Cc1ccc(C(=O)OCC(=O)Nc2ccccc2Cl)c(O)c1	-12	-1	-18	66*	5	17	12	12	5	9	6
O=c1c2cc(F)ccc2sn1-c1ccc(F)cc1	x	0	88*	44	7	93*	92*	93*	100*	92*	86*
CCS(=O)c1ccccc1C(=O)OCC(=O)Nc1ccc2ccccc2c1 (stereo not drawn)	x	-1	4	0	2	15	x	x	x	x	x
COC(=O)c1cccc(NC(=O)c2onc3c2CCCC3)c1	-2	1	76*	79*	19	92*	-4	47	79*	61*	65*
O=C(Nc1ccccc1N1CCOCC1)[C@@H]1O[C@H](CO)[C@H](O)[C@H](O)[C@H]1O	x	0	x	x	22	x	x	x	x	x	x
Cc1cccc(NC(=O)c2ccc(N3CCOCC3)c([N+](=O)[O-])c2)n1	5	2	-2	7	27	-17	x	x	x	x	x
CSc1nsc(/C=C/Nc2cccc(Cl)c2)c1C#N	x	-36	30	10	-184	67*	-18	-10	-2	0	-5
CNS(=O)(=O)c1cccc(C(=O)Nc2cccc(Cl)c2)c1	x	-1	-10	17	19	26	x	x	x	x	x
COc1ccc(NC(=O)c2cccc(OS(=O)(=O)N(C)C)c2)cc1	1	2	7	24	7	17	x	x	x	x	x
N/C(=N\OC(=O)c1cccc(Cl)c1)c1ccccn1	12	4	87*	94*	11	92*	90*	90*	100*	95*	45
CN(C(=O)Nc1cccc(C(F)(F)F)c1)C1CCCCC1	-2	0	0	5	15	-1	x	x	x	x	x
COc1ccc(C2/C=C\CN(C(=O)NC34CC5CC(CC(C5)C3)C4)CC(=O)N2Cc2ccc(F)cc2)cc1 (stereo not drawn)	0	0	-11	5	5	-5	x	x	x	x	x
COC(=O)c1ccccc1NC(=O)/C=C/c1ccco1	-4	-2	17	8	-32	35	x	x	x	x	x
N#Cc1c(/N=C/c2cccs2)sc2c1CCC2	8	-11	79*	95*	28	65*	35	35	22	34	22
Nc1c(C(=O)Nc2ccc3c(c2)OCCO3)nnn1Cc1ccc(Br)cc1	-4	1	-7	-4	11	-1	x	x	x	x	x
COc1ccc(C(=O)c2c(C(F)(F)F)oc3c2C(=O)c2ccccc2C3=O)cc1OC	-2	1	60*	45	63*	58*	10	79*	32	78*	1
SMILES	Platelet DG rel	SENP1 inh	SENP8 block-1	SENP7 inh	SENP8 block-2	SENP6 block	SENP8 conf	SENP6 confirm	SENP7 conf	Casp3 select	SENP luc ctr
Cc1cc(C(=O)Nc2ccccc2C(=O)O)oc1C	-5	0	47	13	2	64*	68*	64*	90*	88*	73*
Cc1[nH]n(C(N)=S)c(=O)c1N=Nc1ccccc1C(F)(F)F	4	2	34	2	18	54*	56*	53*	77*	x	50*
CC(C)(C)N(Cc1ccccc1)C(=O)COC(=O)c1ccc(S(=O)(=O)N2CCOCC2)cc1	x	0	-2	1	-6	0	x	x	x	x	x
O=C(CCNC(=O)c1ccc([N+](=O)[O-])cc1)Nc1ccc(S(=O)(=O)N2CCOCC2)cc1	11	0	-3	-8	5	-9	x	x	x	x	x
CCN1C(=O)c2cccc3c(S(=O)(=O)Nc4ncccc4C)ccc1c23	-5	-22	-5	64*	-300	5	-24	-15	-13	-11	-6
Cc1ccc(COc2ccc3c(c2)OCO3)cc1	0	1	75*	86*	7	91*	48	85*	98*	70*	31
Cc1ccc(SCC(=O)Nc2cc([N+](=O)[O-])ccc2O)cc1	1	1	79*	4	38	-16	-13	26	57*	39	38
